Measured values taken from publication PMC9308755 (Chemmedchem, 2022).

How the values were obtained:
[1] = Human plasma protein binding; assay type: in vitro ADME
[2] = Mouse plasma protein binding; assay type: in vitro ADME
[3] = Mouse liver microsome stability; assay type: in vitro ADME; conditions: liver microsomes
mouse TRPC5 = target: T1, mouse TRPC5 (Mus musculus, UniProt Q9QX29); test: Syncropatch automated patch clamp, inhibition of riluzole-induced TRPC5 currents; assay type: cell-based; conditions: for IC50: TRPC5 IC50, riluzole (30 μM)-induced TRPC5 current; for IC50 / TRPC5 activity (in words): Syncropatch
T1 sequence (Q9QX29 1-975): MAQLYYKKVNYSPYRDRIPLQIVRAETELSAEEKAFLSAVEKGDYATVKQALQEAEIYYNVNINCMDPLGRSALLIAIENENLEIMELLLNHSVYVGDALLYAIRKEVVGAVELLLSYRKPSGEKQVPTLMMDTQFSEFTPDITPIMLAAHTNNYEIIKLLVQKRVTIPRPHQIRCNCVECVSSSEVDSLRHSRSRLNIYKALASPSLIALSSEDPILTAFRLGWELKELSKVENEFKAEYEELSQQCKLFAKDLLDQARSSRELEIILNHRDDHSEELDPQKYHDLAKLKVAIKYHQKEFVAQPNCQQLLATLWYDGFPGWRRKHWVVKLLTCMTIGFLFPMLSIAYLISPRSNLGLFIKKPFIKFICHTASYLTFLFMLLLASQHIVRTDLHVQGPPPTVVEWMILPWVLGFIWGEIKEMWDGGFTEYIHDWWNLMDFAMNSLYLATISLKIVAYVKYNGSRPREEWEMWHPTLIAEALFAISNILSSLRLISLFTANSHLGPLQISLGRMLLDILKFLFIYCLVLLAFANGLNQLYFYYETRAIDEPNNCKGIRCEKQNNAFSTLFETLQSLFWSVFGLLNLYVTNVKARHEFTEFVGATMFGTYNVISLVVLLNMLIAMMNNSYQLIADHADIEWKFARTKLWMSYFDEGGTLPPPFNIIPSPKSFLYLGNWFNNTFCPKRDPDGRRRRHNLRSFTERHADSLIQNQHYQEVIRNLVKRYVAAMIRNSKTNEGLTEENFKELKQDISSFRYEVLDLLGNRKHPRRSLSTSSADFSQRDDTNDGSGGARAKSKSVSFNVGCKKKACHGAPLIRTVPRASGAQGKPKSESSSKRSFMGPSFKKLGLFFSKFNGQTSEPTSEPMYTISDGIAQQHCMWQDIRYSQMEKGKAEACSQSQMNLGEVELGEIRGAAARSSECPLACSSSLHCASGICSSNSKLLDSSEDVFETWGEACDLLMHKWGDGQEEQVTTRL
Outline: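 Doxycycline-induced (0.5–1 μg/mL, 3 days) Flp-In T-REx-293 cells stably expressing mouse TRPC5, used in automated patch clamp. 200 ms ramps from −100 to +100 mV every 5–10 s. 30 μM riluzole activates currents and stays present with compound. Only cells with doubly-rectifying currents kept. % inhibition compares 3 ramps after vs before compound, normalized to a reference inhibitor at 3 μM. IC50 from three-parameter fit.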

[4] = Human liver microsome stability; assay type: in vitro ADME; conditions: liver microsomes
In vivo rat cassette PK = conditions: for Brain / Plasma: Rat cassette (0.25 mpk); for Brain: brain level for Kp; for Plasma: plasma level for Kp; for Kp / C0 / MRT inf / Vd / clearance / half-life / AUC: rat, intravenous; for Kp: brain/plasma, 0.25 mpk; for C0 / MRT inf / Vd / clearance / half-life: in vivo; for C0 / MRT inf / Vd / clearance / half-life / AUC: 0.25 mg/kg; for AUC: plasma

Structure (SMILES): c1ccc(Cn2c(N3CCCC3)nc3ccccc32)cc1 [7 c, 1‐Benzyl‐2‐(pyrrolidin‐1‐yl)‐1H‐benzo[d]imidazole]
- fraction unbound [1]: 0.044
- fraction unbound [2]: 0.036
- CLint scaled [3]: 31.8 L/h/kg
- mCLHEP [3]: 4.62 L/h/kg
- IC50 (mouse TRPC5): 4.3 ± 1.63 µM
- CLint scaled [4]: 9.85 L/h/kg
- hCLHEP [4]: 1.07 L/h/kg

Structure (SMILES): CCCNc1nc2ccccc2n1Cc1ccccc1 [7 f, 1‐Benzyl‐N‐propyl‐1H‐benzo[d]imidazol‐2‐amine]
- fraction unbound [1]: 0.041
- fraction unbound [2]: 0.108
- CLint scaled [3]: 47.8 L/h/kg
- mCLHEP [3]: 4.85 L/h/kg
- IC50 (mouse TRPC5): 0.72 ± 0.21 µM
- CLint scaled [4]: 6.2 L/h/kg
- hCLHEP [4]: 1.01 L/h/kg

Structure (SMILES): CC(C)CCNc1nc2ccccc2n1Cc1ccccc1 [7 g, 1‐Benzyl‐N‐isopentyl‐1H‐benzo[d]imidazol‐2‐amine]
- IC50 (mouse TRPC5): 1.3 ± 0.31 µM

Structure (SMILES): CN1CCC(N2CCN(c3nc4ccccc4n3Cc3ccccc3)CC2)CC1 [7 h, 1‐Benzyl‐2‐(4‐(1‐methylpiperidin‐4‐yl)piperazin‐1‐yl)‐1H‐benzo[d]imidazole]
- TRPC5 activity (in words) (mouse TRPC5): not productive

Structure (SMILES): c1ccc(Cn2c(N3CCC4(CC3)CNC4)nc3ccccc32)cc1 [7 i, 7‐(1‐Benzyl‐1H‐benzo[d]imidazol‐2‐yl)‐2,7‐diazaspiro[3.5]nonane]
- TRPC5 activity (in words) (mouse TRPC5): not productive

Structure (SMILES): c1ccc(Cn2c(CCN3CCCC3)nc3ccccc32)cc1 [7 j, 1‐Benzyl‐2‐(2‐(pyrrolidin‐1‐yl)ethyl)‐1H‐benzo[d]imidazole]
- TRPC5 activity (in words) (mouse TRPC5): moderate activity

Structure (SMILES): Fc1ccccc1Cn1c(N2CCCC2)nc2ccccc21 [9 a, 1‐(2‐Fluorobenzyl)‐2‐(pyrrolidin‐1‐yl)‐1H‐benzo[d]imidazole]
- IC50 (mouse TRPC5): 2.69 µM

Structure (SMILES): Fc1cccc(Cn2c(N3CCCC3)nc3ccccc32)c1 [9 b, 1‐(3‐Fluorobenzyl)‐2‐(pyrrolidin‐1‐yl)‐1H‐benzo[d]imidazole]
- IC50 (mouse TRPC5): 1.49 ± 0.31 µM

Structure (SMILES): Fc1ccc(Cn2c(N3CCCC3)nc3ccccc32)cc1 [9 c, 1‐(4‐Fluorobenzyl)‐2‐(pyrrolidin‐1‐yl)‐1H‐benzo[d]imidazole]
- IC50 (mouse TRPC5): 0.59 ± 0.14 µM

Structure (SMILES): Clc1cccc(Cn2c(N3CCCC3)nc3ccccc32)c1 [9 d, 1‐(3‐Chlorobenzyl)‐2‐(pyrrolidin‐1‐yl)‐1H‐benzo[d]imidazole]
- IC50 (mouse TRPC5): 0.72 ± 0.21 µM

Structure (SMILES): Clc1ccc(Cn2c(N3CCCC3)nc3ccccc32)cc1 [9 e, 1‐(4‐Chlorobenzyl)‐2‐(pyrrolidin‐1‐yl)‐1H‐benzo[d]imidazole]
- fraction unbound [1]: 0.013
- fraction unbound [2]: 0.013
- CLint scaled [3]: 255 L/h/kg
- mCLHEP [3]: 5.29 L/h/kg
- IC50 (mouse TRPC5): 0.44 ± 0.14 µM
- CLint scaled [4]: 16.7 L/h/kg
- hCLHEP [4]: 1.12 L/h/kg

Structure (SMILES): COc1ccc(Cn2c(N3CCCC3)nc3ccccc32)cc1 [9 f, 1‐(4‐Methoxybenzyl)‐2‐(pyrrolidin‐1‐yl)‐1H‐benzo[d]imidazole]
- IC50 (mouse TRPC5): 1.15 ± 0.25 µM

Structure (SMILES): COc1ccc(Cn2c(N3CCCC3)nc3ccccc32)cc1F [9 g, 1‐(3‐Fluoro‐4‐methoxybenzyl)‐2‐(pyrrolidin‐1‐yl)‐1H‐benzo[d]imidazole]
- IC50 (mouse TRPC5): 1.78 ± 0.43 µM

Structure (SMILES): Cc1ccc(Cn2c(N3CCCC3)nc3ccccc32)cc1 [9 k, 1‐(4‐Methylbenzyl)‐2‐(pyrrolidin‐1‐yl)‐1H‐benzo[d]imidazole]
- IC50 (mouse TRPC5): 0.902 ± 0.34 µM

Structure (SMILES): Cc1cccc(Cn2c(N3CCCC3)nc3ccccc32)c1 [9 l, 1‐(3‐Methylbenzyl)‐2‐(pyrrolidin‐1‐yl)‐1H‐benzo[d]imidazole]
- IC50 (mouse TRPC5): 1.9 µM

Structure (SMILES): Fc1cc(Cl)ccc1Cn1c(N2CCCC2)nc2ccccc21 [9 n, 1‐(4‐Chloro‐2‐fluorobenzyl)‐2‐(pyrrolidin‐1‐yl)‐1H‐benzo[d]imidazole]
- fraction unbound [1]: 0.01
- fraction unbound [2]: 0.0217
- CLint scaled [3]: 192 L/h/kg
- mCLHEP [3]: 5.26 L/h/kg
- IC50 (mouse TRPC5): 0.84 ± 0.23 µM
- CLint scaled [4]: 14.4 L/h/kg
- hCLHEP [4]: 1.11 L/h/kg

Structure (SMILES): N#Cc1cc(Cn2c(N3CCCC3)nc3ccccc32)ccc1F [9 o, 2‐Fluoro‐5‐((2‐(pyrrolidin‐1‐yl)‐1H‐benzo[d]imidazol‐1‐yl)methyl)benzonitrile]
- Brain (In vivo rat cassette PK): 41.8
- Plasma (In vivo rat cassette PK): 69.7
- Kp (In vivo rat cassette PK): 0.6
- C0 (In vivo rat cassette PK): 0.221 µg/mL
- MRT inf (In vivo rat cassette PK): 38.5 min
- Vd (In vivo rat cassette PK): 1.8 L/kg
- clearance (In vivo rat cassette PK): 3.68 L/h/kg
- half-life (In vivo rat cassette PK): 38.4 min
- AUC (In vivo rat cassette PK): 0.262 µg·h/mL
- fraction unbound [1]: 0.068
- fraction unbound [2]: 0.053
- CLint scaled [3]: 22.2 L/h/kg
- mCLHEP [3]: 4.35 L/h/kg
- IC50 (mouse TRPC5): 0.54 ± 0.23 µM
- CLint scaled [4]: 2.29 L/h/kg
- hCLHEP [4]: 0.792 L/h/kg

Structure (SMILES): Clc1ccc(Cn2c(N3CCCC3)nc3ccccc32)cn1 [9 t, 1‐((6‐Chloropyridin‐3‐yl)methyl)‐2‐(pyrrolidin‐1‐yl)‐1H‐benzo[d]imidazole]
- IC50 (mouse TRPC5): 3.11 ± 0.94 µM
- inhibition at 3 µM (mouse TRPC5; read-out: % Inhibition @ 3 μM): 127%

Structure (SMILES): O=C(c1ccccc1)n1c(N2CCCC2)nc2ccccc21 [9 u, Phenyl(2‐(pyrrolidin‐1‐yl)‐1H‐benzo[d]imidazol‐1‐yl)methanone]
- TRPC5 activity (in words) (mouse TRPC5): inactive

Structure (SMILES): O=S(=O)(c1ccccc1)n1c(N2CCCC2)nc2ccccc21 [9 v, 1‐(Phenylsulfonyl)‐2‐(pyrrolidin‐1‐yl)‐1H‐benzo[d]imidazole]
- TRPC5 activity (in words) (mouse TRPC5): inactive

Structure (SMILES): Cc1cc2nc(N3CCCC3)n(Cc3ccccc3)c2cc1C [14 b, 1‐Benzyl‐5,6‐dimethyl‐2‐(pyrrolidin‐1‐yl)‐1H‐benzo[d]imidazole]
- TRPC5 activity (in words) (mouse TRPC5): moderate activity
- IC50 (mouse TRPC5): 12.3 µM

Structure (SMILES): COc1ccc2c(c1)nc(N1CCCC1)n2Cc1ccccc1 [14 h, 1‐Benzyl‐5‐methoxy‐2‐(pyrrolidin‐1‐yl)‐1H‐benzo[d]imidazole]
- IC50 (mouse TRPC5): 1.15 ± 0.33 µM

Structure (SMILES): O=c1[nH]ncc(-c2ccc3c(c2)nc(N2CCCC2)n3Cc2ccccc2)c1Cl [14 n, 5‐(1‐Benzyl‐2‐(pyrrolidin‐1‐yl)‐1H‐benzo[d]imidazol‐5‐yl)‐4‐chloropyridazin‐3(2H)‐one]
- TRPC5 activity (in words) (mouse TRPC5): not as active as 1
- IC50 (mouse TRPC5): 7.55 ± 2.52 µM

Structure (SMILES): CC1CCCCN1c1nc2ccccc2n1Cc1ccc(Cl)cc1 (stereo not shown) [16 a, 1‐(4‐Chlorobenzyl)‐2‐(2‐methylpiperidin‐1‐yl)‐1H‐benzo[d]imidazole]
- TRPC5 activity (in words) (mouse TRPC5): not active

Structure (SMILES): CC1CCN(c2nc3ccccc3n2Cc2ccc(Cl)cc2)CC1 [16 b, 1‐(4‐Chlorobenzyl)‐2‐(4‐methylpiperidin‐1‐yl)‐1H‐benzo[d]imidazole]
- TRPC5 activity (in words) (mouse TRPC5): not active

Structure (SMILES): O=S1(=O)CCN(c2nc3ccccc3n2Cc2ccc(Cl)cc2)CC1 [16 c, 4‐(1‐(4‐Chlorobenzyl)‐1H‐benzo[d]imidazol‐2‐yl)thiomorpholine‐1,1‐dioxide]
- TRPC5 activity (in words) (mouse TRPC5): not active

Structure (SMILES): C[C@@H]1CCCN1c1nc2ccccc2n1Cc1ccc(Cl)cc1 [16 e, (R)‐1‐(4‐Chlorobenzyl)‐2‐(2‐methylpyrrolidin‐1‐yl)‐1H‐benzo[d]imidazole]
- IC50 (mouse TRPC5): 2.89 ± 0.7 µM

Structure (SMILES): CCCNc1nc2ccccc2n1Cc1ccc(Cl)cc1 [16 f, 1‐(4‐Chlorobenzyl)‐N‐propyl‐1H‐benzo[d]imidazol‐2‐amine]
- Brain (In vivo rat cassette PK): 163
- Plasma (In vivo rat cassette PK): 77.5
- Kp (In vivo rat cassette PK): 2.1
- C0 (In vivo rat cassette PK): 0.14 µg/mL
- MRT inf (In vivo rat cassette PK): 37.9 min
- Vd (In vivo rat cassette PK): 2.3 L/kg
- clearance (In vivo rat cassette PK): 3.47 L/h/kg
- half-life (In vivo rat cassette PK): 43.3 min
- AUC (In vivo rat cassette PK): 0.291 µg·h/mL
- fraction unbound [1]: 0.014
- fraction unbound [2]: 0.036
- CLint scaled [3]: 52 L/h/kg
- mCLHEP [3]: 4.9 L/h/kg
- IC50 (mouse TRPC5): 0.068 ± 0.106 µM
- CLint scaled [4]: 7.64 L/h/kg
- hCLHEP [4]: 1.04 L/h/kg
